According to ChEMBL document CHEMBL1123840, “Synthesis and evaluation of melphalan-containing N,N-dialkylenkephalin analogues as irreversible antagonists of the delta opioid receptor” (J Med Chem, 1987):
Where “and” joins values, the source holds several entries; their conditions need not be identical. Equal values may be shown once. Square brackets hold non-standard residues; d marks the D form. Peptide text beside a SMILES is read from it. * marks the point of attachment. ξ: configuration not given here. Tyr(Nα,Nα-Bn2) = O=C([C@H](Cc1ccc(O)cc1)N(Cc1ccccc1)Cc1ccccc1)*; Phe(4-N(CH2CH2Cl)2) = N[C@@H](Cc1ccc(N(CCCl)CCCl)cc1)C(=O)O; Tyr(Nα,Nα-allyl2) = C=CCN(CC=C)[C@@H](Cc1ccc(O)cc1)C(=O)*; ξPhe(4-N(CH2CH2Cl)2) = NC(Cc1ccc(N(CCCl)CCCl)cc1)C(=O)O; X1 = O=C(C(Cc1ccc(O)cc1)N(Cc1ccccc1)Cc1ccccc1)*; ξL = CC(C)CC(N)C(=O)O; Aib = CC(C)(N)C(=O)O

Columns and labels:
[1] = species on record: Mus musculus; test: Ratio of IC50 of morphine (agonist) expossed to the compound for 10 min and then washed 30 times to Ratio of IC50 of morphine (agonist) prior to exposure to compound; type: functional
Method in brief: (§1)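 Irreversible antagonism was measured in isolated tissue. The tissue was exposed to the compound for 10 min (30 min in some cases), then washed 30 times with fresh buffer to remove non-covalently bound ligand. Agonist IC50 was then redetermined. The ratio is this post-wash IC50 over the agonist IC50 in the same tissue before exposure. Mean ± SEM, n = 3 unless otherwise noted.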

[2] = target: Kappa-type opioid receptor (Cavia porcellus) (UniProt P41144); test: Ratio of IC50 of ethylketazocine (agonist) after 10 min of incubation along with compound (antagonist) and IC50 of agonist in absence of compound for Opioid receptor kappa 1 at 1 uM in GPI assay (Exp 1); type: functional
Method in brief: (§2)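 Reversible antagonism was measured in electrically stimulated isolated tissue (MVD or GPI) with the antagonist present. Agonists were morphine (μ), ethylketazocine (κ) and DADLE (δ). The value is the agonist IC50 with antagonist divided by the IC50 without it, i.e. the fold rightward shift of the agonist dose-response curve. Mean ± SEM, n = 3 unless otherwise noted.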

[3] = target: Delta-type opioid receptor (Mus musculus) (UniProt P32300); test: Ratio of IC50 of DADLE (agonist) after 10 min of incubation along with compound (antagonist) and IC50 of agonist in the absence of compound for Opioid receptor delta 1 at 10 uM in MVD assay; type: functional; method in brief: as §2
[4] = target: T1, Opioid receptors; mu/kappa/delta (Homo sapiens) (UniProt P41145+P41143+P35372); test: Reversible opioid agonist activity in the electrically stimulated guinea pig ileum(GPI) at 1 uM concentration (exp 2); type: functional, tissue-based; conditions: Cavia porcellus, target entry is the homologue from another species
[5] = target: Mu-type opioid receptor (Mus musculus) (UniProt P42866); test: Ratio of IC50 of […] (agonist) after 10 min of incubation along with compound (antagonist) and IC50 of agonist in absence of compound for Opioid receptor mu 1 at 1 uM in MVD assay; type: functional; method in brief: as §2
[6] = target: Kappa-type opioid receptor (Cavia porcellus) (UniProt P41144); test: Ratio of IC50 of ethylketazocine (agonist) after 10 min of incubation along with compound (antagonist) and IC50 of agonist in absence of compound for Opioid receptor kappa 1 at 1 uM in GPI assay (Exp 2); type: functional; method in brief: as §2
[7] = target: Delta-type opioid receptor (Mus musculus) (UniProt P32300); test: Ratio of IC50 of DADLE (agonist) after 10 min of incubation along with compound (antagonist) and IC50 of agonist in the absence of compound for Opioid receptor delta 1 at 1 uM in MVD assay; type: functional; method in brief: as §2
[8] = target: T2, Opioid receptor (Mus musculus) (UniProt P42866+P32300+P33534); test: Reversible opioid agonist activity in the electrically stimulated mouse vas deferens(MVD) at 10 uM of concentration; type: functional
[9] = target: T2, Opioid receptor (Mus musculus); test: (§3) Reversible opioid agonist activity in the electrically stimulated mouse vas deferens(MVD) at 1 uM concentration; type: functional
[10] = target: T1, Opioid receptors; mu/kappa/delta (Homo sapiens); test: Reversible opioid agonist activity in the electrically stimulated guinea pig ileum(GPI) at 1 uM concentration (exp 1); type: functional, tissue-based; conditions: Cavia porcellus, target entry is the homologue from another species
[11] = target: Mu-type opioid receptor (Cavia porcellus) (UniProt P97266); test: Ratio of IC50 of […] (agonist) after 10 min of incubation along with compound (antagonist) and IC50 of agonist in absence of compound for Opioid receptor mu 1 at 1 uM in GPI assay (exp 2); type: functional; method in brief: as §2
[12] = species on record: Mus musculus; test: Ratio of IC50 of DADLE (agonist) exposed to the compound for 10 min and then washed 30 times to Ratio of IC50 of morphine (agonist) prior to exposure to compound; type: functional; method in brief: as §1
[13] = target: Mu-type opioid receptor (Cavia porcellus) (UniProt P97266); test: Ratio of IC50 of […] (agonist) after 10 min of incubation along with compound (antagonist) and IC50 of agonist in absence of compound for Opioid receptor mu 1 at 1 uM in GPI assay (exp 1); type: functional; method in brief: as §2
[14] = species on record: Cavia porcellus; test: Reversible opioid agonist activity in the electrically stimulated guinea pig ileum(GPI) at 1 uM concentration (Exp 1); type: functional
[15] = target: Mu-type opioid receptor (Homo sapiens) (UniProt P35372); test: Ratio of IC50 of […] (agonist) after 10 min of incubation along with compound (antagonist) and IC50 of agonist in absence of compound for mu opioid receptor at 1 uM in MVD assay; type: functional; conditions: Mus musculus; method in brief: as §2
[16] = species on record: Mus musculus; test: as §3; type: functional
[17] = target: Delta-type opioid receptor (Mus musculus) (UniProt P32300); test: Ratio of IC50 of DADLE (agonist) after 10 min of incubation along with compound (antagonist) and IC50 of agonist in the absence of compound for delta opioid receptor at 1 uM in MVD assay; type: functional; method in brief: as §2
[18] = target: Kappa-type opioid receptor (Cavia porcellus) (UniProt P41144); test: Ratio of IC50 of ethylketazocine (agonist) after 10 min of incubation along with compound (antagonist) and IC50 of agonist in absence of compound for kappa opioid receptor at 1 uM in GPI assay; type: functional; method in brief: as §2
[19] = target: Mu-type opioid receptor (Cavia porcellus) (UniProt P97266); test: Ratio of IC50 of […] (agonist) after 10 min of incubation along with compound (antagonist) and IC50 of agonist in absence of compound for mu opioid receptor at 1 uM in GPI assay; type: functional; method in brief: as §2
[20] = species on record: Mus musculus; test: Ratio of IC50 of DADLE (agonist) expossed to the compound for 10 min and then washed 30 times to Ratio of IC50 of morphine (agonist) prior to exposure to compound; type: functional; method in brief: as §1
[21] = target: Mu-type opioid receptor (Cavia porcellus) (UniProt P97266); conditions: 1 uM
[22] = target: T1, Opioid receptors; mu/kappa/delta (Homo sapiens); test: (§4) Reversible opioid agonist activity in the electrically stimulated guinea pig ileum(GPI) at 1 uM concentration (Exp 2); type: functional, tissue-based; conditions: Cavia porcellus, target entry is the homologue from another species
[23] = target: Mu-type opioid receptor (Cavia porcellus) (UniProt P97266); conditions: 1 uM; remark: listed apart in the source
[24] = target: Mu-type opioid receptor (Mus musculus) (UniProt P42866); conditions: 10 uM
[25] = target: T1, Opioid receptors; mu/kappa/delta (Homo sapiens); conditions: Cavia porcellus; Ileum; 1 uM
[26] = species on record: Cavia porcellus; test: Reversible opioid antagonist activity in the electrically stimulated guinea pig ileum(GPI). Antagonist activity was evaluated with morphine at 0.02 uM concentration (Exp 2); type: functional
[27] = target: Kappa-type opioid receptor (Cavia porcellus) (UniProt P41144); test: Ratio of IC50 of ethylketazocine (agonist) after 10 min of incubation along with compound (antagonist) and IC50 of agonist in absence of compound for kappa opioid receptor at 1 uM in GPI assay (Exp 1); type: functional; method in brief: as §2
[28] = species on record: Cavia porcellus; test: as §4; type: functional
[29] = target: Mu-type opioid receptor (Cavia porcellus) (UniProt P97266); test: Ratio of IC50 of […] (agonist) after 10 min of incubation along with compound (antagonist) and IC50 of agonist in absence of compound for mu opioid receptor at 1 uM in GPI assay (Exp 2); type: functional; method in brief: as §2

T1 sequence (P35372 whole entry, looked up): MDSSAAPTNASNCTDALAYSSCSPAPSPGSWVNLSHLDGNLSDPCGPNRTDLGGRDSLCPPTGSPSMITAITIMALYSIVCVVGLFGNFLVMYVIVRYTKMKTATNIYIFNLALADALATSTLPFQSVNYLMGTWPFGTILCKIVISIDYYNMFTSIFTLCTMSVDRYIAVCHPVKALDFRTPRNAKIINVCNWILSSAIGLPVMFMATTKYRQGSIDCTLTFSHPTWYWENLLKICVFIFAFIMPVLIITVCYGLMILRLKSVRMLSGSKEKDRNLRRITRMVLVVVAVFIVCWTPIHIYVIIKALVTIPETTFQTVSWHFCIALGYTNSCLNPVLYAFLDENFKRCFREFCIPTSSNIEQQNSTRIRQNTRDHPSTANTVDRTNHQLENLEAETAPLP
T1 sequence (P41143 whole entry, looked up): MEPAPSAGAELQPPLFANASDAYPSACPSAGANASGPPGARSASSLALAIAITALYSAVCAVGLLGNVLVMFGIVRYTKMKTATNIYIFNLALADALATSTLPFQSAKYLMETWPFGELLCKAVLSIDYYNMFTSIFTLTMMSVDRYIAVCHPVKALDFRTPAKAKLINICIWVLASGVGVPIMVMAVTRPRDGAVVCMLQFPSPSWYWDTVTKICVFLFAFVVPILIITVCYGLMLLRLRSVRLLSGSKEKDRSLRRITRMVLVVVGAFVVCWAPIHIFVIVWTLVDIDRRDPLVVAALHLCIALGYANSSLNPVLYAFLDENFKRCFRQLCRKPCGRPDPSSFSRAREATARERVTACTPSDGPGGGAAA
T1 sequence (P41145 whole entry, looked up): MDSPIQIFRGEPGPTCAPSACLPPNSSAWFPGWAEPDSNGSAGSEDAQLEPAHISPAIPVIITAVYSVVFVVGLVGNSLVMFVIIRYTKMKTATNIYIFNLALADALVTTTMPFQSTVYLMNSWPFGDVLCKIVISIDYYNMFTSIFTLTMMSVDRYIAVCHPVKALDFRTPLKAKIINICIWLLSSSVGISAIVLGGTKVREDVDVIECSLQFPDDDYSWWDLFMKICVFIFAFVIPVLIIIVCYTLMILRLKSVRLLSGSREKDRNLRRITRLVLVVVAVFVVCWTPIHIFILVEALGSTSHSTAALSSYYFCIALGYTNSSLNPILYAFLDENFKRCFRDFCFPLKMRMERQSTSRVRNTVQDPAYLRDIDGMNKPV
T2 sequence (P32300 whole entry, looked up): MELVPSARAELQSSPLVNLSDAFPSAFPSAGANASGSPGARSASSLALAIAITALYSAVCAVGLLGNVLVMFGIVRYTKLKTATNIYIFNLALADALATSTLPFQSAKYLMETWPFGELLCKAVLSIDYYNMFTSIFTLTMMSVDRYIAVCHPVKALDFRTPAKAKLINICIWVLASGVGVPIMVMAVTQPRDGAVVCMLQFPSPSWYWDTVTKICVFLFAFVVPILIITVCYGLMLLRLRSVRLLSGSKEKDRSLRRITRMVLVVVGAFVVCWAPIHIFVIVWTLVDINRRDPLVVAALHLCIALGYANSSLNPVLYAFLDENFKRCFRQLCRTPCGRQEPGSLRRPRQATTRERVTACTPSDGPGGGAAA
T2 sequence (P33534 whole entry, looked up): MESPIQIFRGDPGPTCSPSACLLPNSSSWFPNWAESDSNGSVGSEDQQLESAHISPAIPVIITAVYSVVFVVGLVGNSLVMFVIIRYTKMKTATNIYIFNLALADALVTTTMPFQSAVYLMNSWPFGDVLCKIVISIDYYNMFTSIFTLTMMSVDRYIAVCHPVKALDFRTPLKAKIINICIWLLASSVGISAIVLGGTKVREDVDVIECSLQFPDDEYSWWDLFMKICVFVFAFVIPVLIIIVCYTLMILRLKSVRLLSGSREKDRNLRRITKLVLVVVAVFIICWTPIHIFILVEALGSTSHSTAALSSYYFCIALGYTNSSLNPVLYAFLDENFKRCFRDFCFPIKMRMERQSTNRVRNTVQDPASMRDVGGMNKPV
T2 sequence (P42866 whole entry, looked up): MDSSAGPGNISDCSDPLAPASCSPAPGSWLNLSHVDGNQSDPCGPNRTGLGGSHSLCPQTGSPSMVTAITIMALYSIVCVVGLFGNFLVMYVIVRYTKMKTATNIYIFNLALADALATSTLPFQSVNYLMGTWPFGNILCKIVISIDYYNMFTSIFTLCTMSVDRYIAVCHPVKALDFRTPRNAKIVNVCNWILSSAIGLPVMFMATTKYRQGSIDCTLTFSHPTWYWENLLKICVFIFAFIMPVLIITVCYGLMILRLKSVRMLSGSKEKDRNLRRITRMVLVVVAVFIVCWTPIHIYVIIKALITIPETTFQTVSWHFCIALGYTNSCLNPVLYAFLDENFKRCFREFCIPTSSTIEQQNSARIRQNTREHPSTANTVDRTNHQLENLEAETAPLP
Sequence of Delta-type opioid receptor (Mus musculus) (P32300 whole entry): as the sequence (P32300 whole entry, looked up) above
Sequence of Kappa-type opioid receptor (Cavia porcellus) (P41144 whole entry): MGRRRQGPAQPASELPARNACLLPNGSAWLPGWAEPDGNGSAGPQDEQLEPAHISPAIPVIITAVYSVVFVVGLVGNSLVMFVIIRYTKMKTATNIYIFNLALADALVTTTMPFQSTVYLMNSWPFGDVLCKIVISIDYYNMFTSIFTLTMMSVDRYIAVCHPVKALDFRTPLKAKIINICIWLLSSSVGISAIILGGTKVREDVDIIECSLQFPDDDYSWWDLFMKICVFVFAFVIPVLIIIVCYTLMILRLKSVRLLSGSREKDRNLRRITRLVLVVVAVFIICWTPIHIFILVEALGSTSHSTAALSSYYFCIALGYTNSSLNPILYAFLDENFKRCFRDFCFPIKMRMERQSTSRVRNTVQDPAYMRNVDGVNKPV
Sequence of Mu-type opioid receptor (Mus musculus) (P42866 whole entry): as the sequence (P42866 whole entry, looked up) above
Sequence of Mu-type opioid receptor (Cavia porcellus) (P97266 whole entry): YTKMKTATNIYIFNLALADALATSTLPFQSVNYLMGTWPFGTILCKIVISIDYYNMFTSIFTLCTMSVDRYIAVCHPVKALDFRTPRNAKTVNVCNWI
Sequence of Mu-type opioid receptor (Homo sapiens) (P35372 whole entry): as the sequence (P35372 whole entry, looked up) above

C=CCN(CC=C)[C@@H](Cc1ccc(O)cc1)C(=O)NC(C)(C)C(=O)NC(C)(C)C(=O)N[C@@H](Cc1ccc(N(CCCl)CCCl)cc1)C(=O)N[C@@H](CC(C)C)C(=O)O ({Tyr(Nα,Nα-allyl2)}-[Aib][Aib][Phe(4-N(CH2CH2Cl)2)]L-OH)
IC50 ratio [1]: 3
IC50 ratio [2]: 0.3
IC50 ratio [3]: 19.4
inhibition [4]: 14.7%
IC50 ratio [5]: 2.2
IC50 ratio [6]: 0.6
IC50 ratio [7]: 5
inhibition [8]: 16.8%
inhibition [9]: 20.6%
inhibition [10]: 8.1%
IC50 ratio [11]: 1
IC50 ratio [12]: 2.9
IC50 ratio [13]: 0.6

CC(C)C[C@H](NC(=O)[C@H](Cc1ccc(N(CCCl)CCCl)cc1)NC(=O)C(C)(C)NC(=O)C(C)(C)NC(=O)[C@H](Cc1ccc(O)cc1)N(Cc1ccccc1)Cc1ccccc1)C(=O)O ({Tyr(Nα,Nα-Bn2)}-[Aib][Aib][Phe(4-N(CH2CH2Cl)2)]L-OH)
Inhibition [14]: 12.5%
inhibition at 1 µM ([14]; Cavia porcellus, Ileum): 9.4%
IC50 ratio [15]: 1
inhibition at 1 µM [16]: 22.5%
IC50 ratio [17]: 1.2
IC50 ratio [18]: 0.2 and 0.3
IC50 ratio [19]: 0.4 and 1

CC(C)CC(NC(=O)C(Cc1ccc(N(CCCl)CCCl)cc1)NC(=O)CNC(=O)CNC(=O)C(Cc1ccc(O)cc1)N(Cc1ccccc1)Cc1ccccc1)C(=O)O (configuration not stated) (X1-GG[ξPhe(4-N(CH2CH2Cl)2)][ξL]-OH)
IC50 ratio [20]: 2.4
IC50 ratio [1]: 1.2
IC50 ratio [21]: 0.7
IC50 ratio [2]: 0.4
inhibition [22]: 10%
IC50 ratio [3]: 7.7
IC50 ratio [23]: 0.5
IC50 ratio [5]: 1
IC50 ratio [6]: 0.4
IC50 ratio [7]: 3
IC50 ratio [24]: 1.7
inhibition [8]: 18.3%
inhibition [9]: 16.2%
inhibition [25]: 4.8%

CC(C)C[C@H](NC(=O)[C@H](Cc1ccccc1)NC(=O)C(C)(C)NC(=O)C(C)(C)NC(=O)[C@H](Cc1ccc(O)cc1)N(Cc1ccccc1)Cc1ccccc1)C(=O)O ({Tyr(Nα,Nα-Bn2)}-[Aib][Aib]FL-OH)
IC50 ratio [26]: 1.3
inhibition at 1 µM [14]: 68.7%
IC50 ratio [15]: 1
IC50 ratio [27]: 1
IC50 [28]: 300 nM
inhibition at 1 µM [16]: 25.7%
IC50 ratio [17]: 5.6
IC50 ratio [29]: 0.7
